# Source: PubChem
# The list is not random: actives were taken first. Their share in the collection is about 2.9%.
# Vif imaging = inhibitors of HIV Vif | 340,000 tested, 0.35% active | inhibition, % at 7.49 µM | HEK293T cells, Vif self-association by quenched fluorescence, imaging, 24 h; in the data active = inhibition above about 50%, passing the limit was not always enough; inconclusive = no clear call, values can overlap the other calls; inactive = below about 31%
# Cneo AK release = Cryptococcus neoformans lysis via adenylate kinase release; AID 651654; C. neoformans lysis, adenylate kinase release luminescence, 4 h; normalised: neutral wells 0, clomiphene wells 100; lysis activity, % at 15 µM; 360,000 tested, 0.2% active;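 active = mean lysis activity across replicates of at least 80%, whatever share of replicates individually reach that level; inactive = mean lysis activity below 80%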
#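 Schedule: static 4 h at 37 °C with compound, 1 h detection; system: C. neoformans cells; benchmarks: Clomiphene as positive control; buffer or medium: fresh YPD medium; measure: luminescence rise reflecting yeast cell lysis; measured by: luminescent adenylate kinase detection reagent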
# Ecoli rRNA inh = selective bacterial rRNA inhibition in E. coli | E. coli WT GFP vs humanized-ribosome RFP mutants, fluorescence, 24 h; stronger effect = lower value; DMSO median 0, no signal -100 | GFP signal change (wild-type ribosome), % (concentration not given with the values) | 350,000 tested, 1.6% active | AID 720706;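 active = significant combined selectivity score with lowered wild-type GFP, culture density cut under 30%, mutant RFP and density less affected; inactive = any of these conditions unmet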
# PGC1a acetyl inh = modulators of PGC1a acetylation | AID 651687 | U2OS PGC1a acetylation, AlphaScreen anti-acetyl-lysine; with virally co-expressed GCN5 acetyltransferase | 350,000 tested, 0.17% active | inhibition, % at 15.6 µM;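 active = every replicate shows inhibition of at least 40%; inconclusive = mean inhibition at least 40% but some replicate below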;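 also: 0% = neutral control wells and 100% = positive control wells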
# PglD inh = inhibitors of Campylobacter jejuni PglD acetyltransferase; purified PglD enzyme, DTNB colorimetric CoA detection; inhibition, % at 12.5 µM; 360,000 tested, 0.098% active; AID 602405; in the data active = inhibition above about 16%, passing the limit was not always enough; inconclusive = no clear call, values can overlap the other calls
# FGF22 binding = FGF22 (human) thermal shift binding | Q9HCT0 | recombinant FGF22 thermal shift, SYPRO orange fluorescence; percent of sucrose octasulfate shift, DMSO zero | activity (Tm shift, normalised), % at 9.99 µM | 340,000 tested, 1.5% active | AID 651658;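 active = mean Tm shift, scaled 0 neutral to 100 positive control, at about 1.3% or above, every replicate too, limit read from the data; inconclusive = no clear call, values can overlap the other calls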
# Target sequence (Q9HCT0 whole entry, looked up): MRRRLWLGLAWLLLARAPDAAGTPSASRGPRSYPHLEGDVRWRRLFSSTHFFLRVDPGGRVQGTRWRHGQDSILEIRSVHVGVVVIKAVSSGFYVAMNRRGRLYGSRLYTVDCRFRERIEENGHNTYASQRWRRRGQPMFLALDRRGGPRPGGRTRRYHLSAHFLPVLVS
# Active calls of the source: *; ? = inconclusive; / = no result shown.
SMILES,Vif imaging,Cneo AK release,Ecoli rRNA inh,PGC1a acetyl inh,PglD inh,FGF22 binding
COc1cccc(C(=O)OCn2nnc3ccccc3c2=O)c1,13.3,-0.5,-21.8*,-1.2,4.5,0.1
CCCn1c(SCC(=O)NNC(=O)c2ccc(C)cc2)nnc1C(C)C,55.2*,1.3,3.8,9.4,3.3,-0.1
COc1cccc2sc(N(CCCN(C)C)C(=O)c3ccc(S(=O)(=O)N4CCCc5ccccc54)cc3)nc12,-5.1,6.5,-59.0,-1.0,-4.8,0.0
Cc1c(CCOC(=O)c2cc([N+](=O)[O-])cc([N+](=O)[O-])c2)sc[n+]1CC(=O)c1ccccc1,5.2,0.1,6.3,/,4.0,0.1
Cc1ccc(S(=O)(=O)N2CCN(Cc3ccsc3)CC2)cc1,6.9,/,-18.9,0.6,/,43.0*
COc1ccc(C2=Nc3ccccc3NC(=O)C2N(C(=O)c2ccnc3ccccc23)c2ccccc2)cc1 (stereo not drawn),/,1.4,-20.9*,-5.0,4.0,0.0
C[C@H](CO)N1C[C@H](C)[C@@H](CN(C)C(=O)Nc2ccc3c(c2)OCO3)Oc2ccc(NS(=O)(=O)c3cccs3)cc2C1=O,/,99.6*,-0.9,-11.3,-0.6,-0.1
CC(C)NC(=O)N1C[C@@H]2[C@H](c3ccccc31)[C@H](CO)N2Cc1ccccc1,/,-4.5,-0.1,-0.1,-3.1,/
O=S(=O)(c1ccc(F)cc1)N1CC[C@@H]2[C@H](CO)Nc3ccc(-c4ccc(F)cc4)cc3[C@@H]21,/,-0.3,-3.3,-12.3,2.7,-0.1
COc1ccc(S(=O)(=O)Nc2ccc3c(c2)C(=O)N([C@H](C)CO)C[C@@H](C)[C@@H](CN(C)Cc2ccc4c(c2)OCO4)O3)cc1,/,3.3,2.1,-5.3,7.6,-0.1
O=C(C[C@H]1C[C@H]2c3cc(NC(=O)c4cccnc4)ccc3O[C@H]2[C@H](CO)O1)NCc1ccccc1,/,1.8,-2.5,-4.8,2.0,0.0
C[C@@H]1CN([C@H](C)CO)C(=O)CCCn2nncc2CO[C@@H]1CN(C)Cc1ccc(O)cc1,/,11.6,1.7,-11.3,4.3,-0.1
C[C@@H]1CN([C@H](C)CO)C(=O)c2cc(NC(=O)CCC(F)(F)F)ccc2O[C@H]1CN(C)S(=O)(=O)c1cn(C)cn1,/,44.8,4.5,-4.8,1.4,-0.1
C[C@@H]1CCCCO[C@H](CN(C)C(=O)Nc2ccc(F)cc2)[C@@H](C)CN([C@@H](C)CO)C(=O)c2cc(NS(=O)(=O)c3ccc(F)cc3)ccc2O1,/,-2.6,-0.8,19.3,0.4,-0.2
C[C@@H]1CN([C@H](C)CO)C(=O)c2ccccc2-c2ccccc2CO[C@H]1CN(C)C(=O)Nc1cccc(Cl)c1Cl,/,/,0.3,/,/,/
O=C(C1CC1)N1C[C@@H]2N[C@H](C1)C2c1ccc(-c2cccc(F)c2)cc1 (stereo partly drawn),/,/,2.9,-10.1,/,-0.2
O=C(C[C@@H]1C[C@@H]2c3cc(NC(=O)Cc4ccncc4)ccc3O[C@@H]2[C@@H](CO)O1)NCc1ccccn1,/,/,2.0,-7.2,/,/
COc1ccc(OC(=O)N(C)C[C@@H]2OCc3ccccc3-c3ccccc3C(=O)N([C@@H](C)CO)C[C@@H]2C)cc1,/,-1.3,-4.2,0.3,-1.9,-0.1
O=C(NC[C@@H]1[C@H](c2ccccc2)[C@@H](CO)N1C(=O)Cc1cccnc1)C1CCC1,/,84.2*,2.6,4.3,0.4,/
CCOC(=O)c1cc(-c2ccc3c(c2)OCCO3)n[nH]1,-2.9,/,-32.3*,/,/,0.1
CC(C)CC(=O)N1CCN(S(=O)(=O)c2ccc(Cl)cc2)CC1,2.8,/,5.6,0.6,/,43.1*
CN(C)CC(=O)N[C@@H]1CC[C@@H](CCNC(=O)Nc2ccc(C(F)(F)F)cc2)O[C@H]1CO,/,-7.7,-59.3,-0.8,0.2,-0.3
COC(=O)Nc1ccc(S(=O)(=O)Nc2ccc(C(=O)O)cc2)cc1,1.5,/,17.6,/,/,43.2*
CC(C)CC#Cc1ccc2c(c1)O[C@@H](CN(C)C(=O)C1CC1)[C@H](C)CN([C@@H](C)CO)S2(=O)=O,/,/,-14.0,-2.7,/,/
N#C/C(=C\c1ccc(F)cc1)c1nc(-c2ccco2)cs1,58.7*,/,-1.4,/,/,0.0
SMILES,Vif imaging,Cneo AK release,Ecoli rRNA inh,PGC1a acetyl inh,PglD inh,FGF22 binding
CC(=O)c1cccc(NC(=O)c2ccccc2-c2ccccc2C(=O)O)c1,3.1,1.4,-2.4,6.7,5.1,-0.1
C[C@H]1CN([C@@H](C)CO)C(=O)c2cc(C#CC3CC3)cnc2O[C@H]1CN(C)C(=O)C1CCCCC1,/,/,7.9,-19.0,/,/
Cc1ccc(C(=O)COC(=O)c2ccc(O)cc2)cc1,-2.4,/,-26.6*,-3.0,/,0.2
CCc1ccc(NC(=O)CSc2nc3ccsc3c(=O)n2CCC(=O)O)cc1,-5.9,-0.9,-11.8,-2.7,7.0,-0.1
CO[C@H]1CN(C)C(=O)c2ccc(NS(C)(=O)=O)cc2OC[C@H](C)N(CCC(F)(F)F)C[C@H]1C,/,4.9,2.7,-0.2,-0.6,/
C/C=C/c1ccc([C@H]2[C@@H](CO)N(S(C)(=O)=O)[C@H]2CN(CC)C(C)=O)cc1,/,/,3.9,/,/,/
CN1C(=O)c2cc(NC(=O)C3CC3)ccc2OC[C@@H]2O[C@@H](CC(=O)NCc3cccc(F)c3)CC[C@@H]21,/,0.7,-0.4,-0.1,-1.7,-0.2
CC(C)CNC(=S)NC1CCCC1,62.5*,7.8,/,/,-2.4,/
C[C@@H]1CN([C@H](C)CO)C(=O)c2cc(-c3ccncc3)cnc2O[C@@H]1CN(C)C(=O)NC1CCCC1,/,-2.6,2.6,9.2,9.8,0.0
O=C(Nc1cc(F)cc(F)c1)c1ccc(NCCCN2CCCCCC2)c([N+](=O)[O-])c1,8.1,/,7.9,-15.1,/,42.9*
Cc1ccc(S(=O)(=O)/N=C(/Nc2ccccc2C)c2ccccc2)cc1,-3.1,0.0,-23.0*,12.2,3.0,-0.1
O=C(NC1CC1)C1=C[C@@H](c2ccc(Br)cc2)C[C@@H](OCCCCO)O1,0.0,-2.0,-18.6*,/,-0.6,-0.1
O=C(O)CCC(=O)Nc1ccc(C(=O)OCC(=O)c2ccc(Cl)cc2Cl)cc1,-2.1,/,-32.3,-2.4,/,43.0*
CCCNC(=O)C[C@@H]1C[C@@H]2c3cc(NS(=O)(=O)c4cccc(OC)c4)ccc3O[C@@H]2[C@H](CO)O1,/,4.4,-4.0,2.3,1.4,-0.2
C=CCn1c(SCC(=O)c2ccc(O)c(O)c2)nnc1-c1ccccc1OC,53.6*,1.0,3.9,/,3.8,-0.2
O=S(=O)(Cc1cc(NCc2ccccc2)nc(-c2ccccn2)n1)c1ccccc1,-0.6,/,-39.1*,/,/,0.5
CCN(C[C@H]1[C@H](c2ccccc2)[C@@H](CO)N1C(C)=O)C(=O)NC(C)C,/,0.9,1.1,-3.7,-0.2,0.1
Cc1cc(C)c(S(N)(=O)=O)c(C)c1N(C)S(=O)(=O)c1ccccc1,-9.6,2.5,-10.2,-1.8,2.8,0.2
O=C(NCc1ccccc1)c1nc2ccccc2s1,-0.5,-1.4,-29.7*,3.6,-5.7,0.0
Nc1ccc(S(=O)(=O)c2ccc(N)nc2)cc1,56.9*,1.0,6.1,-6.5,-2.7,-0.1
